ChEMBL document CHEMBL1122125, “Synthesis and in vivo antitumor activity of potential 5-fluorouracil prodrugs” (1982)
pIC50: −log10 of the molar value.

Columns and labels:
[1] = test system: Mus musculus; assay: Antitumor activity was determined for 7-day average percent weight change against P-388 leukemia in mice at a dose of 25 mg/kg; format: functional
In short: (§1)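 Male B6D2F1J mice given 10⁶ P-388 cells ip on day 0, then treated ip once daily on days 1-4 (qd × 4), 5 mice per dose group. Compounds dosed in sterile saline, except one lipophilic thioether given in 10% Tween 80. Mice weighed on days 1 and 7; mean weight per mouse on day 1 and 7-day weight change reported in g and as percent.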

[2] = test system: Mus musculus; assay: Percent increase in life span against P-388 leukemia in mice was determined at a dose of 300 mg/kg; format: functional; details: P388
In short: (§2)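 Male B6D2F1J mice, 5 per dose group, received 10⁶ P-388 cells ip on day 0. Dosing was ip qd × 4 on days 1-4 in sterile saline, or 10% Tween 80 for the butyl thioether. Median survival times of treated (T) and untreated control (C, 10-17 mice) groups were compared: %ILS = [(T/C) − 1]100. Weights taken on days 1 and 7.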

[3] = test system: Mus musculus; assay: Antitumor activity was determined for survival range of mice against P-388 leukemia in mice at a dose of 100 mg/kg; format: functional
In short: (§3)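 Male B6D2F1J mice implanted ip with 10⁶ P-388 cells on day 0; test agents given ip on days 1–4 (qd × 4) in sterile saline, or in 10% Tween 80 for the lipophilic thioether. Groups of 5 treated mice, with 10–17 untreated controls per experiment. Mice weighed on days 1 and 7 to give the 7-day weight change in g and %. Survival recorded in days as median and range.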

[4] = test system: Mus musculus; assay: Antitumor activity was determined for 7-day average percent weight change against P-388 leukemia in mice at a dose of 100 mg/kg; format: functional; in short: as §1
[5] = test system: Mus musculus; assay: Antitumor activity was determined for 7-day average percent weight change against P-388 leukemia in mice at a dose of 300 mg/kg; format: functional; in short: as §1
[6] = test system: Mus musculus; assay: Percent increase in life span against P-388 leukemia in mice was determined at a dose of 100 mg/kg; format: functional; details: P388; in short: as §2
[7] = test system: Mus musculus; assay: Antitumor activity was determined for average 7-day weight change against P-388 leukemia in mice at a dose of 50 mg/kg; format: functional; in short: as §1
[8] = test system: Mus musculus; assay: Antitumor activity was determined for median survival of mice against P-388 leukemia in mice at a dose of 300 mg/kg; format: functional; in short: as §3
[9] = test system: Mus musculus; assay: Antitumor activity was determined for median survival of mice against P-388 leukemia in mice at a dose of 200 mg/kg; format: functional; in short: as §3
[10] = test system: Mus musculus; assay: Antitumor activity was determined for median survival of mice against P-388 leukemia in mice at a dose of 50 mg/kg; format: functional; in short: as §3
[11] = test system: Mus musculus; assay: Antitumor activity was determined for average weight on day 1 against P-388 leukemia in mice at a dose of 300 mg/kg; format: functional
In short: (§4)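 Male B6D2F1J mice, groups of 5, inoculated ip with 10⁶ P-388 cells on day 0. Drug given ip on days 1-4 (qd × 4) in sterile saline, or in 10% Tween 80 for the poorly water-soluble thioether. Average weight per mouse recorded on day 1, with reweighing on day 7 for percent weight change. Untreated control groups had 10-17 animals per experiment.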

[12] = test system: Mus musculus; assay: Antitumor activity was determined for 7-day average percent weight change against P-388 leukemia in mice at a dose of 200 mg/kg; format: functional; in short: as §1
[13] = test system: Mus musculus; assay: Antitumor activity was determined for survival range of mice against P-388 leukemia in mice at a dose of 200 mg/kg; format: functional; in short: as §3
[14] = test system: Mus musculus; assay: Antitumor activity was determined for 7-day average percent weight change against P-388 leukemia in mice at a dose of 50 mg/kg; format: functional; in short: as §1
[15] = test system: Mus musculus; assay: Antitumor activity was determined for survival range of mice against P-388 leukemia in mice at a dose of 50 mg/kg; format: functional; in short: as §3
[16] = test system: Mus musculus; assay: Antitumor activity was determined for survival range of mice against P-388 leukemia in mice at a dose of 25 mg/kg; format: functional; in short: as §3
[17] = test system: Mus musculus; assay: Antitumor activity was determined for average 7-day weight change against P-388 leukemia in mice at a dose of 100 mg/kg; format: functional; in short: as §1
[18] = test system: Mus musculus; assay: Antitumor activity was determined for survival range of mice against P-388 leukemia in mice at a dose of 300 mg/kg; format: functional; in short: as §3
[19] = test system: Mus musculus; assay: Antitumor activity was determined for average weight on day 1 against P-388 leukemia in mice at a dose of 50 mg/kg; format: functional; in short: as §4
[20] = test system: Mus musculus; assay: Percent increase in life span against P-388 leukemia in mice was determined at a dose of 50 mg/kg; format: functional; details: P388; in short: as §2
[21] = test system: Mus musculus; assay: Antitumor activity was determined for median survival of mice against P-388 leukemia in mice at a dose of 25 mg/kg; format: functional; in short: as §3
[22] = test system: Mus musculus; assay: Antitumor activity was determined for median survival of mice against P-388 leukemia in mice at a dose of 100 mg/kg; format: functional; in short: as §3
[23] = test system: Mus musculus; assay: Antitumor activity was determined for average weight on day 1 against P-388 leukemia in mice at a dose of 200 mg/kg; format: functional; in short: as §4
[24] = test system: Mus musculus; assay: Percent increase in life span against P-388 leukemia in mice was determined at a dose of 200 mg/kg; format: functional; details: P388; in short: as §2
[25] = test system: Mus musculus; assay: Antitumor activity was determined for average 7-day weight change against P-388 leukemia in mice at a dose of 25 mg/kg; format: functional; in short: as §1
[26] = test system: L1210; assay: Evaluated for cytotoxicity against L1210 mouse leukemia cells; format: functional; details: read-out: ID50 (the source's name)
In short: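 L1210 murine leukemia cells in Eagle's minimal essential medium with 15% fetal calf serum, streptomycin (100 μg/mL), penicillin (100 units/mL) and 0.05 mM 2-mercaptoethanol. Cells counted by Coulter counter after 48 h exposure. ID50 is the 50% growth-inhibitory dose. Triplicate assays, standard deviation ±10%.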

[27] = test system: Mus musculus; assay: Antitumor activity was determined for average 7-day weight change against P-388 leukemia in mice at a dose of 300 mg/kg; format: functional; in short: as §1
[28] = test system: Mus musculus; assay: Percent increase in life span against P-388 leukemia in mice was determined at a dose of 25 mg/kg; format: functional; details: P388; in short: as §2
[29] = test system: Mus musculus; assay: Antitumor activity was determined for average 7-day weight change against P-388 leukemia in mice at a dose of 200 mg/kg; format: functional; in short: as §1
[30] = test system: Mus musculus; assay: Antitumor activity was determined for average weight on day 1 against P-388 leukemia in mice at a dose of 25 mg/kg; format: functional; in short: as §4
[31] = test system: Mus musculus; assay: Antitumor activity was determined for average weight on day 1 against P-388 leukemia in mice at a dose of 100 mg/kg; format: functional; in short: as §1
[32] = test system: P388; assay: Antitumor activity was determined for survival range of mice against P-388 leukemia in mice at a dose of 30 mg/kg; format: functional, Mus musculus; in short: as §3
[33] = test system: P388; assay: Antitumor activity was determined for average 7-day weight change against P-388 leukemia in mice at a dose of 30 mg/kg; format: functional, Mus musculus; in short: as §3
[34] = test system: P388; assay: Percent increase in life span against P-388 leukemia in mice was determined at a dose of 15 mg/kg; format: functional; details: Mus musculus; in short: as §2
[35] = test system: P388; assay: Antitumor activity was determined for median survival of mice against P-388 leukemia in mice at a dose of 15 mg/kg; format: functional, Mus musculus; in short: as §3
[36] = test system: P388; assay: Percent increase in life span against P-388 leukemia in mice was determined at a dose of 30 mg/kg; format: functional; details: Mus musculus; in short: as §2
[37] = test system: P388; assay: Antitumor activity was determined for average 7-day weight change against P-388 leukemia in mice at a dose of 15 mg/kg; format: functional, Mus musculus; in short: as §3
[38] = test system: P388; assay: Antitumor activity was determined for average weight on day 1 against P-388 leukemia in mice at a dose of 15 mg/kg; format: functional, Mus musculus; in short: as §3
[39] = test system: P388; assay: Antitumor activity was determined for survival range of mice against P-388 leukemia in mice at a dose of 15 mg/kg; format: functional, Mus musculus; in short: as §3
[40] = test system: P388; assay: Antitumor activity was determined for average weight on day 1 against P-388 leukemia in mice at a dose of 30 mg/kg; format: functional, Mus musculus; in short: as §3
[41] = test system: P388; assay: Antitumor activity was determined for median survival of mice against P-388 leukemia in mice at a dose of 30 mg/kg; format: functional, Mus musculus; in short: as §3
[42] = test system: P388; assay: Antitumor activity was determined for 7-day average percent weight change against P-388 leukemia in mice at a dose of 30 mg/kg; format: functional, Mus musculus; in short: as §3
[43] = test system: P388; assay: Antitumor activity was determined for 7-day average percent weight change against P-388 leukemia in mice at a dose of 15 mg/kg; format: functional, Mus musculus; in short: as §3

O=C(O)[C@H]1OC(n2cc(F)c(=O)[nH]c2=O)[C@H](O)[C@@H]1O (some centres undefined)
Weight change [1]: 10%
ILS at 300 mg/kg [2]: 63%
Survival range [3]: 15
Weight change [4]: 8%
Weight change [5]: 0%
ILS at 100 mg/kg [6]: 45%
Average weight [7]: 1.6 g mouse-1
Survival median [8]: 18
Survival median [9]: 16
Survival median [10]: 15
Average weight [11]: 25 g mouse-1
Weight change [12]: -3%
Survival range [13]: 16
Weight change [14]: 7%
Survival range [15]: 13
Survival range [16]: 14
Average weight [17]: 2 g mouse-1
Survival range [18]: 16
Average weight [19]: 24.2 g mouse-1
ILS at 50 mg/kg [20]: 36%
Survival median [21]: 14
Survival median [22]: 16
Average weight [23]: 23.8 g mouse-1
ILS at 200 mg/kg [24]: 45%
Average weight [25]: 2.6 g mouse-1
pIC50 [26]: < 3.00
Average weight [27]: 0 g mouse-1
ILS at 25 mg/kg [28]: 27%
Average weight [29]: -0.8 g mouse-1
Average weight [30]: 24.6 g mouse-1
Average weight [31]: 23.6 g mouse-1

O=c1[nH]cc(F)c(=O)[nH]1 [FLUOROURACIL]
Survival range [32]: 11
Average weight [33]: -3.2 g mouse-1
ILS at 15 mg/kg [34]: 73%
Survival median [35]: 19
ILS at 30 mg/kg [36]: 91%
Average weight [37]: 0.4 g mouse-1
Average weight [38]: 24.4 g mouse-1
Survival range [39]: 15
pIC50 [26]: 6.00
Average weight [40]: 24.2 g mouse-1
Survival median [41]: 21
Weight change [42]: -13%
Weight change [43]: 2%
